RGS4 pot = potentiators or activators of RGS4; actives 0.92% (n = 310,000); AID 463111; B-score at 10 µM; HEK293 M3R/inducible RGS4, carbachol calcium flux Fluo4; hits give low values;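 active means B-score of the integrated calcium signal more than 4 SD below the library mean, with starting fluorescence not abnormally high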;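 further: negative B-score means reduced calcium response which marks RGS4 activation or potentiation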
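test system = HEK293 cells with stable M3R and inducible RGS4 | schedule = recording 10 s baseline at 1 Hz, 100 s post-agonist | technique = Fluo4-AM (2 µM) calcium-flux fluorescence, kinetic read | measure = Agonist-evoked peak-minus-minimum fluorescence over baseline, integrated ratio, B score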
RGS4 block = inhibitors of human RGS4 | P49798 | AID 463165 | B-score at 10 µM | actives 0.45% (n = 310,000) | HEK293 M3R/RGS4 inducible, Fluo-4 calcium flux; hits give high values; triggered by carbachol at its EC20;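 active means B-score, a plate-corrected calcium signal, over three deviations above library mean, with baseline fluorescence within five deviations of library mean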;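 further: RGS4 expression induced by doxycycline in cells with stable M3 receptor; B-score is computed from the integrated fluorescence ratio over baseline after carbachol; higher B-score means a larger calcium signal and so more RGS4 inhibition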
Target sequence (P49798 whole entry, looked up): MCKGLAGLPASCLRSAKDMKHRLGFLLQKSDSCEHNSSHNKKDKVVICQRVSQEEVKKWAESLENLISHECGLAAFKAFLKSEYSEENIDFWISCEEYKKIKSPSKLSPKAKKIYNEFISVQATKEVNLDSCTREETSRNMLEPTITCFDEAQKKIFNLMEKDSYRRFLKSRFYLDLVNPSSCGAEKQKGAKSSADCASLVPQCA
MrgX1 agonist = activates human MrgX1 receptor signaling; Q96LB2; MrgX1-HEK293 cells, Fluo-4 calcium fluorescence, agonist mode; hits give high values; B-score at 10 µM; actives 0.44% (n = 310,000);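 active means calcium response B-score plate-corrected fluorescence ratio at least 3 library SD, with starting fluorescence B-score inside 5 SD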
Target sequence (Q96LB2 whole entry, looked up): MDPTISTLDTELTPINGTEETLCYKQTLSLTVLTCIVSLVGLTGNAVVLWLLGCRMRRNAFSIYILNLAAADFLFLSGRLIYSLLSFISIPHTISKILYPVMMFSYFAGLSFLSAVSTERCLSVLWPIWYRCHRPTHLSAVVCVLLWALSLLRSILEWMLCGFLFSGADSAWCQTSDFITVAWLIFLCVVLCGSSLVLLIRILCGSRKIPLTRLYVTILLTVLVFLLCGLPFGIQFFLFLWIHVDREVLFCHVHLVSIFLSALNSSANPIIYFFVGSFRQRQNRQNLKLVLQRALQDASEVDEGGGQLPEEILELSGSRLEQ
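Assay system: stable human MrgX1 HEK293 cell line. Quantity: 15,000 cells per well. Schedule: cells plated overnight, dye loaded 0.5 h 37 °C, 0.5 h room temperature. Detection: Fluo-4 NW calcium-flux fluorescence, kinetic read. Read-out basis: peak-minus-minimum fluorescence over baseline, converted to B scores. Control set: positive and negative control wells on each plate.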
MrgX1 PAM = human MrgX1 positive allosteric modulation, primary screen | actives 0.63% (n = 310,000) | B-score at 10 µM | Q96LB2 | MrgX1-HEK293, Fluo-4 calcium flux, FDSS; hits give high values;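 active means plate-corrected calcium response at least 3 library SD above typical, normal starting fluorescence, not activating the receptor alone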;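 further: compound read alongside a low EC10 to EC30 dose of BAM8-22 agonist; peak minus trough fluorescence over baseline measured at the second addition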
MrgX1 antag = antagonists of human MrgX1 receptor; MRGX1-HEK293 calcium flux, Fluo-4, BAM8-22 antagonism; hits give low values; B-score at 10 µM; Q96LB2; actives 1.3% (n = 310,000); AID 588676;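 active means calcium-response B-score plate-corrected more than 3 library SD below zero, starting fluorescence within 5 deviations, no agonist response on first addition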;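 further: peak minus trough fluorescence over baseline after final BAM8-22 challenge near maximal dose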
RGS4 block valid = validation of RGS4 inhibitors; actives 65% (n = 1,700); calcium response, % at 10 µM; shares compounds with RGS4 block; HEK293 M3R/RGS4, carbachol calcium Fluo-4 fluorescence; carbachol added at its EC20; 0 = buffer wells, 100 = carbachol control;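 active means duplicate-averaged calcium response above the buffer-only control mean plus 5 SD of those controls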;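 further: integrated fluorescence ratio F max minus min over baseline F0; higher response in RGS4-induced cells means RGS4 inhibition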
RGS4 uninduced = non-induced cell nonspecific activity of RGS4 inhibitors | shares compounds with RGS4 block | HEK293 M3R non-induced, carbachol calcium Fluo-4; submaximal (EC20) carbachol stimulus; buffer wells 0%, carbachol control wells 100% | activity (percent), % at 10 µM | actives 20% (n = 1,900) | AID 493000; call rule not given here;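 further: RGS4 induction absent so cells express M3R without RGS4; higher means more calcium signal and flags a non-specific hit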
RGS4 inh ctr2 = signal in non-induced cells without carbachol, RGS4 inhibitor counter-screen | shares compounds with RGS4 block | HEK293 M3R/RGS4 non-induced, Fluo-4 calcium, no carbachol; normalised: buffer wells 0%, carbachol wells 100% | actives 22% (n = 1,900) | calcium response (agonist-mode artifact), % at 10 µM;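 active means duplicate-averaged calcium rise in uninduced cells above buffer wells' mean plus 5 SD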
* = called active by the depositor. Sampled rows, rich in hits. Any-hit rate of the full collection: about 3.5%.

`Cc1cc(N(CCO)CCO)ccc1C(c1ccc(N(CCO)CCO)cc1C)c1ccccc1Cl` gave RGS4 pot inactive, RGS4 block 5.99*, MrgX1 agonist inactive, MrgX1 PAM inactive, MrgX1 antag inactive, RGS4 block valid 16.5%*, RGS4 uninduced inactive and RGS4 inh ctr2 25.0%*.
`Cc1ccc(NC(=O)c2c(C)nc(Nc3nc4ccccc4o3)nc2C)cc1` gave RGS4 pot inactive, RGS4 block inactive, MrgX1 agonist inactive, MrgX1 PAM inactive, MrgX1 antag inactive, RGS4 uninduced inactive and RGS4 inh ctr2 inactive.
Screening COC(=O)[C@@H]1C[C@@]2(O)[C@H](O)[C@H](O)[C@H](O)C[C@H]2N1CC(c1ccccc1)c1ccccc1 returned RGS4 pot inactive, RGS4 block inactive, MrgX1 agonist inactive, MrgX1 PAM inactive and MrgX1 antag inactive.
`Cc1ccc(N(C)S(=O)(=O)c2cccc(C(=O)Nc3ccc(C)cn3)c2)cc1` gave RGS4 pot inactive, RGS4 block inactive, MrgX1 agonist inactive, MrgX1 PAM inactive and MrgX1 antag inactive.
Cc1cc(O)ccc1N=Cc1c(C(F)(F)F)[nH][nH]c1=O was read as RGS4 pot inactive, RGS4 block 6.83*, MrgX1 agonist inactive, MrgX1 PAM inactive, MrgX1 antag inactive, RGS4 block valid 17.5%*, RGS4 uninduced inactive and RGS4 inh ctr2 21.0%*.
For Fc1ccc(C2C3=C(Nc4ncnn42)c2ccccc2OC3c2ccncc2)cc1 (stereo not drawn) the results were RGS4 pot inactive, RGS4 block inactive, MrgX1 agonist inactive, MrgX1 PAM inactive and MrgX1 antag inactive.
For O=C(COc1ccccc1[N+](=O)[O-])N/N=C/c1ccc(O)cc1 the results were RGS4 pot inactive, RGS4 block inactive, MrgX1 agonist inactive, MrgX1 PAM inactive and MrgX1 antag inactive.
O=C(CSC1=NS(=O)(=O)c2ccccc21)Nc1ccccc1 was read as RGS4 pot inactive, RGS4 block 9.38*, MrgX1 agonist inactive, MrgX1 PAM inactive, MrgX1 antag inactive, RGS4 block valid 25.0%*, RGS4 uninduced inactive and RGS4 inh ctr2 inactive.
`COc1cc(/C=N/NC(=O)CSCc2ccc([N+](=O)[O-])cc2)cc(OC)c1OC` gave RGS4 pot inactive, RGS4 block inactive, MrgX1 agonist inactive, MrgX1 PAM inactive and MrgX1 antag inactive.
For CC(C)(Oc1ccc(Cl)cc1)C(=O)N/N=C/c1cn[nH]c1-c1ccccc1 the results were RGS4 pot inactive, RGS4 block 5*, MrgX1 agonist inactive, MrgX1 PAM inactive, MrgX1 antag inactive, RGS4 block valid 26.0%*, RGS4 uninduced inactive and RGS4 inh ctr2 inactive.
`COc1cc(OC)c(C(=O)OCC(=O)Nc2cc(C)on2)cc1OC` gave RGS4 pot inactive, RGS4 block inactive, MrgX1 agonist inactive, MrgX1 PAM inactive and MrgX1 antag inactive.
`O=C(N/N=C1\CCCc2oc(C(=O)O)cc21)c1ccccc1` gave RGS4 pot inactive, RGS4 block inactive, MrgX1 agonist inactive, MrgX1 PAM inactive and MrgX1 antag inactive.
`O=C1NC(=Nc2ccccc2Cl)S/C1=C\c1cccc([N+](=O)[O-])c1O` gave RGS4 pot inactive, RGS4 block inactive, MrgX1 agonist inactive, MrgX1 PAM inactive, MrgX1 antag inactive, RGS4 block valid inactive, RGS4 uninduced inactive and RGS4 inh ctr2 inactive.
`C/C(CCc1oc2c(Br)cc(Br)cc2c1-c1ccc(C)o1)=N\O` gave RGS4 pot inactive, RGS4 block 11.4*, MrgX1 agonist inactive, MrgX1 PAM inactive, MrgX1 antag inactive, RGS4 block valid inactive, RGS4 uninduced inactive and RGS4 inh ctr2 inactive.
`CCCCC1=CC2=C(c3ccco3)C(=O)C(C)(OC(=O)c3ccc(OC)cc3)C(=O)C2=CN1CC1CC1` (stereo not drawn) gave RGS4 pot inactive, RGS4 block inactive, MrgX1 agonist inactive, MrgX1 PAM inactive, MrgX1 antag inactive, RGS4 block valid inactive, RGS4 uninduced inactive and RGS4 inh ctr2 inactive.
Screening CCCCNC(=S)N/N=C/c1ccc(C#N)cc1 returned RGS4 pot inactive, RGS4 block inactive, MrgX1 agonist inactive, MrgX1 PAM inactive and MrgX1 antag inactive.
Screening O=[N+]([O-])c1ccc(-n2nncc2-c2ccccc2)cc1 returned RGS4 pot inactive, RGS4 block inactive, MrgX1 agonist inactive, MrgX1 PAM inactive and MrgX1 antag inactive.
For CCOc1cc(/C=C2\CN(CC)C/C(=C\c3ccc(O)c(OCC)c3)C2=O)ccc1O the results were RGS4 pot inactive, RGS4 block 11.7*, MrgX1 agonist 26.9*, MrgX1 PAM inactive, MrgX1 antag inactive, RGS4 block valid 48.0%*, RGS4 uninduced 36.5%* and RGS4 inh ctr2 12.5%*.
For Cc1ccccc1OCCNc1cc(N2CCCCC2)ccc1[N+](=O)[O-] the results were RGS4 pot inactive, RGS4 block inactive, MrgX1 agonist inactive, MrgX1 PAM inactive, MrgX1 antag inactive, RGS4 block valid inactive, RGS4 uninduced inactive and RGS4 inh ctr2 inactive.
Screening Cc1nn(Cc2ccccc2)c(Cl)c1/C=C/C(=O)OCC(=O)NC(C)C(C)C (stereo not drawn) returned RGS4 pot inactive, RGS4 block inactive, MrgX1 agonist inactive, MrgX1 PAM inactive and MrgX1 antag inactive.
Screening C[C@]12C(=O)N(c3cccc(Cl)c3)C(=O)N1[C@H]1c3ccccc3OC[C@@H]1[C@H]2c1ccccc1 returned RGS4 pot inactive, RGS4 block 5.96*, MrgX1 agonist inactive, MrgX1 PAM inactive, MrgX1 antag -5.97*, RGS4 block valid 16.0%*, RGS4 uninduced inactive and RGS4 inh ctr2 inactive.
O=C1/C(=C/c2ccc(O)c([N+](=O)[O-])c2)SC(=S)N1Cc1ccccc1 was read as RGS4 pot inactive, RGS4 block 7.76*, MrgX1 agonist inactive, MrgX1 PAM inactive, MrgX1 antag -5.71*, RGS4 block valid 11.0%*, RGS4 uninduced 37.0%* and RGS4 inh ctr2 inactive.
Screening CCC1CCCCN1CCCn1c(=S)[nH]c2ccccc2c1=O (stereo not drawn) returned RGS4 pot inactive, RGS4 block 6.87*, MrgX1 agonist inactive, MrgX1 PAM inactive, MrgX1 antag inactive, RGS4 block valid 19.0%*, RGS4 uninduced inactive and RGS4 inh ctr2 inactive.
